Compound activity (PubChem)
Mdm2 MdmX PPI: human Mdm2/MdmX binding inhibition. inhibition, % at 8 µM. O15151+Q00987. AID 485346. SaOS-2 split-luciferase Mdm2/MdmX complementation, luminescence. 330,000 compounds, 3% hits;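 active = inhibition of at least 50% at 8 µM in the primary screen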
Beta cell apopt: blocks beta cell apoptosis; protection from apoptosis, % (no concentration beside the values); INS-1E cytokine-induced death, ATP luminescence, 48 h; percent of positive-control rescue, neutral wells zero; 300,000 compounds, 0.8% hits; AID 435005;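 active = Every replicate reaches about 75%, or at least half do and their mean reaches it too, limit read from the data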;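 note: 0% = cytokine-treated negative control wells and 100% = positive control rescue; higher means more ATP so stronger rescue from cytokine killing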
NLRP3 yeast inh: inhibitors of NALP3 inflammasome in yeast | Yeast reconstituted NLRP3/ASC/caspase-1, beta-gal luminescence, 24 h | inhibition, % at 10 µM | 330,000 compounds, 0.39% hits | AID 2825;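 active = inhibition of 50% or more; inactive = inhibition below 50%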;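 note: plate controls were induced DMSO wells for no effect and uninduced yeast grown without galactose for full effect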
T cruzi repl: T. cruzi replication inhibition. 300,000 compounds, 1.4% hits. T. cruzi beta-gal in NIH3T3, luminescence, 90 h. AID 1885. inhibition, % (concentration not given with the values);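 active = mean inhibition across valid replicates above about 55%, limit read from the data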;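 note: signal also drops with host cell toxicity which is not excluded here; 0% = plate median of DMSO wells and 100% = zero luminescence signal; higher percent means less beta-gal luminescence so fewer parasites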
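System – NIH/3T3 host cells with β-galactosidase reporter T. cruzi · Doses – single 50 nL compound addition per well in DMSO · Reagent – 5000 T. cruzi trypomastigotes/well · Medium – Low-serum DMEM with 2% FBS · Timing – ≥90 h infection period, 3 h prior cell attachment · Evaluation – parasite load inhibition, % · Technique – GalScreen luminescence, 60 min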
CSC inhib: cancer stem cell inhibition; cancer stem cell-like cells viability, luminescence; inhibition, % at 7.5 µM; 300,000 compounds, 1.1% hits; in the data active = inhibition above about 75%; tested in HMLE shEcad cells
Calb FLC: C. albicans growth modulation with fluconazole | C. albicans CaCi-2 (fluconazole-resistant clinical isolate) + fluconazole, Alamar Blue growth, 48 h | growth inhibition, % (concentration not given with the values) | 300,000 compounds, 0.57% hits | AID 1979;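 active = growth inhibition above about 58% in most replicates, limit read from the data, passing the limit was not always enough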;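 note: all wells also contain fluconazole at 8 µg/ml as a sub-toxic cotreatment; 0% = median of DMSO wells and 100% = median of geldanamycin control wells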
An asterisk follows results filed as active; ? = inconclusive; · = no result shown; ! = not confirmed by another sample. Most compounds without a hit are left out; they make up all but 5.3% or so of the library.

SMILES	Mdm2 MdmX PPI	Beta cell apopt	NLRP3 yeast inh	T cruzi repl	CSC inhib	Calb FLC
CCC(O)C1CCN(C(=O)c2cc(COc3ccc4ncccc4c3)on2)CC1 (stereo not given)	15	106*	11	-21	0	-6
COc1ccc(/C=C2\CCc3ccccc3C2=O)cc1Cn1nc(C)cc1C	27	9	12	15	19	14
COc1ccc(C)cc1Nc1n[n+](C)c(-c2ccc(O)cc2O)s1	4	-3	12	-8	7	-8
NC(=O)c1[nH]cnc1N	-5	2	14	58*!	2	-5
CCOC(=O)C1CCN(C(=O)c2ccc(C)o2)CC1	-9	-4	26	·	-12	·
CCCOC(=O)c1ccc(Oc2c(-c3ccc(O)cc3O)n[nH]c2C)cc1	23	3	3	-15	117*	-3
O=C(NCCC1=CCCCC1)C1CCC(=O)N(Cc2cccc(C(F)(F)F)c2)C1 (stereo not given)	10	-5	13	-4	-26	-5
CC[n+]1c(/C=C2\Sc3ccccc3N2C)ccc2cccc(C)c21	·	·	·	63*	·	102*
COc1cc(/C=N/Nc2ccc(F)cc2F)cc(OC)c1O	-9	-7	-33	15	95*	-24
CCOC(=O)N1CCN(C(=O)c2ccc(NS(C)(=O)=O)cc2)CC1	5	-1	7	-15	-5	1
COc1cc(C(=O)OCCCN(C)C)cc(OC)c1OC	13	3	20	2	-16	-3
Cc1ncsc1CCOC(=O)C1C2CC3CC(C2)CC1C3 (stereo not given)	-30	-3	-6	24	49	17
CCCCCCSc1ccc([C@H]2N[C@@](C)(C(=O)OC)[C@H]3C(=O)N(CC)C(=O)[C@@H]23)cc1	3	33	3	17	78*	-4
Cc1cc(C(=O)NNc2ccccc2F)no1	20	3	35	61*	52	-1
O=C(NCCCn1ccnc1)c1ccc(-c2cccc(C(F)(F)F)c2)o1	-4	1	11	·	10	·
COCc1cc(S(=O)c2ccc(Cl)cc2)nc(C)n1 (stereo not given)	·	·	·	61*	·	-32
Cc1ccc2c(c1)c(Sc1ccccc1)c(CC(=O)O)n2C	-23	-5	18	-4	-17	-29
O=C(CCN1CCN(c2ccccc2)CC1)N/N=C/c1ccc([N+](=O)[O-])o1	15	-6	4	96*	-9	-2
OCC1(Cc2ccc(Cl)cc2)CCN(CCCc2ccccc2)CC1	32	-5	-10	49	-11	-11
O=c1c(Cl)c(NCCCO)cnn1-c1nc2ccccc2[nH]1	18	·	11	-5	43	78*
O=c1c(Cl)c(NCc2ccccc2)cnn1C12CC3CC(CC(C3)C1)C2	36	3	37	29	77*	?
COc1cc(OC)cc(C(=O)N(CCCN2C(=O)c3cccc4cccc(c34)C2=O)c2cccc(OC)c2)c1	18	6	17	9	17	1
C#CCOCCOCCOCCNc1nc(N2CCN(C(=O)CCCCCCCCCCNC(=O)[C@@H]([C@H](C)O)n3cc(C)nn3)CC2)nc(N2CCN(C(=O)CCCCCCCCCCNC(=O)[C@@H]([C@H](C)O)n3cc(C)nn3)CC2)n1	27	43	15	·	-1	·
FC(F)(F)c1cnc(Sc2nc3nccc(-c4ccc(Cl)cc4)n3n2)c(Cl)c1	28	2	24	55*	-3	-23
COc1c(Br)cc([N+](=O)[O-])c(OC)c1C(=O)NC(=O)Nc1c(Cl)cccc1Cl	9	·	2	·	-10	84*
SMILES	Mdm2 MdmX PPI	Beta cell apopt	NLRP3 yeast inh	T cruzi repl	CSC inhib	Calb FLC
c1ccc(C[n+]2c(-c3ccccc3)csc2Nc2ccccc2)cc1	-15	11	21	19	83*	-4
Cc1c(O)ccc(/C=N/Nc2ncccc2[N+](=O)[O-])c1O	-65	6	14	46	15	-2
O=C(CCNS(=O)(=O)c1ccc(Cl)cc1)NCc1cccnc1	29	0	2	-30	-14	14
O=c1[nH]c2ccccc2cc1-c1noc(-c2cccnc2)n1	13	-2	3	1	-8	1
CCOC(=O)CSc1nc2sc3c(c2c(=O)n1C1CCCCC1)CCN(C)C3	6	0	15	57*	-12	30
CCOC(=O)c1ccccc1NC(=O)COC(=O)CN1C(=O)C2CC=CCC2C1=O (stereo not given)	-2	·	8	-11	7	-1
Cc1nc(NC(=O)C23CC4CC(CC(C4)C2)C3)sc1Cc1ccc2c(c1)OCO2	-32	102*	-5	65*	71	17
